This is an account of results in PMC10698511 (RSC Advances, 2023).

The nature of data set [1]: Plasma protein binding, human. It counts as in vitro ADME.
For data set [2], the system named is HeLa cells. Briefly: Cell cycle assay in HeLa cells. It counts as cell-based. The following applies: 48 h treatment. Summed up: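 HeLa cells (1 × 10^6) grown in 6-well plates and treated with test compound at several concentrations for 48 h. Cells harvested, fixed in 70% ethanol, held at −20 °C for 12 h, then stained with Muse cell cycle reagent for 30 min at room temperature in the dark. Phase distribution read on a Muse cell analyzer. G2/M percentages compared by one-way ANOVA.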

For another data set, the system named is tubulin. Briefly: Tubulin polymerization assay. It counts as biochemical. The following applies: 0 to 8 μM, 1 h at 37 °C, absorbance 340 nm. Summed up: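 Commercial tubulin polymerization kit used per the manufacturer's protocol. Test compound mixed with tubulin in the supplied general tubulin buffer. Polymerization followed by absorbance at 340 nm for 1 h at 37 °C. Curves compared by two-way ANOVA.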

Data set [3] can be described thus: Plasma protein binding, mouse. It counts as in vitro ADME.
For data set [4], the system named is HeLa cells. Put plainly: Antiproliferative activity against HeLa cells. It counts as cell-based. The note with it: Homo sapiens, 48 h, read-out: HeLa IC50. The essentials: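 HeLa cells from ATCC in RPMI-1640 with 10% FBS and 1% penicillin-streptomycin at 37 °C, 5% CO2. Seeded at 10000 cells/well one day before treatment. Test compound added from DMSO solution and incubated for 48 h, then CCK-8 reagent added and absorbance read at 450 nm. IC50 is the mean of three independent determinations from triplicate samples.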

A short description of data set [5]: Microsomal stability in human liver microsomes. The following applies: percentage remaining after 30 min, NADPH. It counts as in vitro ADME. On the technique in general: Liver microsomes are vesicles of endoplasmic reticulum, rich in cytochrome P450 enzymes.
Data set [6] in a line: Microsomal stability in mouse liver microsomes. It counts as in vitro ADME. The note with it: percentage remaining after 30 min, NADPH.

What is called fraction unbound is the share of the substance not bound to proteins or other matrix. A high value points to much free substance. The IC50 is the concentration that gives 50% inhibition. As for `O=C(Cc1ccc(-c2ccc(OCCN3CCOCC3)cc2)cn1)NCc1ccccc1` [Compound 8, Tirbanibulin, reference compound], the figures for the fraction unbound in data set [1] and in data set [3] were 0.187 and 0.152, respectively. Further, the cell cycle effect entry in the data set on HeLa cells [2] is “G2/M phase arrest”. Also, the “effect on tubulin polymerization” value in the data set on tubulin is “microtubule destabilizers”. Moreover, the IC50 in the data set on HeLa cells [4] amounted to 0.044 ± 0.011 µM.
With `Cc1ccc(CNC(=O)Cn2ccc(-c3ccc(OCCN4CCOCC4)cc3)cc2=O)cc1` [Compound 56], the fraction unbound in data set [1] is 0.171; in data set [3], 0.04. Besides, in data set [5], the “Microsomal stability (%) Human” value came to 20.2 ± 2.3%. For the same compound, the IC50 with HeLa cells [4] is 0.25 ± 0.06 µM. For the same compound, the “Microsomal stability (%) Mouse” value in data set [6] is listed as 50.6 ± 1.2%.
In the case of `O=C(Cn1ccc(-c2ccc(OCCN3CCOCC3)cc2)cc1=O)NCc1ccc(F)cc1` [Compound 57], the IC50 in the data set on HeLa cells [4] is 0.34 ± 0.11 µM.
